Screens from PubChem.
EBI2 antag – EBI2 receptor antagonists, beta-arrestin recruitment, primary screen, cell-based, luminescence, 7a,25-OHC stimulation, uHTS; 7a,25-OHC stimulated; inhibition, % at 5 µM; 360,000 compounds, 0.81% hits; in the data active = inhibition above about 38%;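 also: enzyme fragment complementation signal reports receptor beta-arrestin coupling in cells; 0% = agonist plus DMSO wells and 100% = wells without agonist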
Target sequence (P32249 whole entry, looked up, the tested form may be a part): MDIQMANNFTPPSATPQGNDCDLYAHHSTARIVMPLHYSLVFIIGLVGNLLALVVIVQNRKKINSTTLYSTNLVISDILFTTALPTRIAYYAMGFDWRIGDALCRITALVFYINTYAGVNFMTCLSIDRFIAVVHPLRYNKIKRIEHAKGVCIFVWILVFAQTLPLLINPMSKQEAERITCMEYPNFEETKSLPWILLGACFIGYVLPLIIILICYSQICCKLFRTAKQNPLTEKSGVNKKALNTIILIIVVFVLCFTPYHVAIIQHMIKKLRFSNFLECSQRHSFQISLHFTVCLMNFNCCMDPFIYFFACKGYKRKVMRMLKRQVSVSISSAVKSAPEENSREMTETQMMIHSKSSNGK
CCR6 antag – CCR6 receptor antagonists, primary screen, cell-based, CHO-K1, luminescence, beta-arrestin, uHTS; CHO-K1 CCR6 PathHunter beta-arrestin, CCL20-stimulated; inhibition, % at 20 µM; 340,000 compounds, 0.49% hits;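 active = compounds whose inhibition of the agonist-driven luminescence signal at 20 µM reaches about 50%, limit read from the data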;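 also: cells stimulated with CCL20 at 14 nM final; plate controls were DMSO with CCL20 for no effect and DMSO without agonist for full effect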
CXCR6 block – CXCR6 receptor inhibitors, primary screen, cell-based, beta-arrestin, luminescence, CHO-K1 PathHunter, 1536-well; C-X-C chemokine receptor type 6 (Homo sapiens), O00574; AID 602244, 2012; 360,000 compounds, 0.36% hits; inhibition, % at 20 µM; in the data active = inhibition above about 34%, passing the limit was not always enough;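 also: antagonist mode with CXCL16 agonist at 10 nM final; 0% = 10 nM CXCL16 with DMSO and 100% = unstimulated wells without agonist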
HTR2A ag – mouse Htr2a agonists via beta-arrestin recruitment, primary screen, cell-based, luminescence; CHO-K1 mHTR2A beta-arrestin complementation; percent of 30 µM serotonin response; AID 624169, 2012; activation, % at 7.6 µM; 360,000 compounds, 0.66% hits;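 active = activation above a run cutoff, the mean activation of all tested compounds plus 3 SD, cut at about 14% in these data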;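 also: 0% = plate median of compound wells and 100% = 30 µM serotonin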
APJ antag – antagonists of human apelin receptor APJ, primary screen, CHO-K1 cells, beta-arrestin complementation, luminescence; P35414; inhibition, % at 20 µM; 330,000 compounds, 0.32% hits; AID 2521, 2010;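 active = inhibition above about 40% at 20 µM, limit read from the data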;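 also: cells challenged with 10 nM apelin-13 agonist together with compound; plate controls were apelin-13 plus DMSO wells for no effect and DMSO wells lacking apelin-13 for full effect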
APJ agonist – agonists of human apelin receptor APJ, primary screen, CHO-K1 cells, PathHunter beta-arrestin, luminescence; P35414; activation, % at 20 µM; 330,000 compounds, 0.11% hits; 0% DMSO wells, 100% apelin;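 active = activation more than six SD over the plate average, tested at 20 µM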;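 also: 0% = DMSO alone and 100% = apelin-13 at 10 nM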
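Test system: CHO-K1 APJ beta-arrestin complementation cell line. Amount: cell density 1000 per well. Controls: DMSO negative, 10 nM Apelin-13 positive. Signal: luminescent beta-gal fragment complementation, chemiluminescent substrate. Read-out basis: agonist-driven arrestin binding to APJ. Timing: compound stimulation 90 min at 25 °C, detection 60 min.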
Numbers without * were called inactive; nt = no result given. Hits are enriched below; roughly 2.1% of the tested compounds scored in any of these assays.

SMILES | EBI2 antag | CCR6 antag | CXCR6 block | HTR2A ag | APJ antag | APJ agonist
C[C@H](CO)N1C[C@H](C)[C@H](CN(C)S(=O)(=O)c2ccccc2)OCc2ccccc2-c2c(n(C)c3ccccc23)C1=O | 0 | nt | -1 | 1 | nt | nt
COc1ccc(Nc2ccnc3ccccc23)cc1 | 8 | -6 | -8 | 0 | 4 | -4
CCOC(=O)C1CCN(Cc2ccc(O)c3ncccc23)CC1 | 45* | 35 | 32 | -3 | 14 | -4
CCCCNc1c(-c2ccc(-c3ccc(C(C)=O)cc3)c(OC)c2)nc2cnccn12 | 49* | 16 | -4 | 7 | -12 | 1
CCc1ccc(OCC(O)CN2CCN(c3ccccn3)CC2)cc1 (stereo not drawn) | 19 | -2 | 7 | 10 | -4 | -2
COc1cc([N+](=O)[O-])cc(/C=N/NC(=O)C(C)Nc2cccc3ccccc23)c1O (stereo not drawn) | 56* | 48 | 56* | -20 | -50 | 0
CCOC(=O)C1CCCN(C2=NC(=O)/C(=C/c3ccc(N(C)C)cc3)S2)C1 (stereo not drawn) | 45* | 24 | 2 | -9 | 15 | -2
O=C(Oc1ccccc1/C=C\C(=O)c1cc2ccccc2o1)c1cccc(F)c1 | 41 | 24 | 7 | -1 | 10 | -4
Cn1cc(/C=C(\NC(=O)c2ccccc2Cl)C(=O)NCCCn2ccnc2)c2ccccc21 | -4 | 14 | -10 | 1 | 5 | -2
COc1cc(/C=C/C(=O)N2C(=O)c3cccc(N)c3C2=O)cc(OC)c1OC | 10 | 28 | 2 | 2 | 7 | -5
O=C(NCc1cccc2[nH]ccc12)C1CCC(=O)N(CCc2ccc(Cl)cc2)C1 (stereo not drawn) | 43 | -13 | -7 | 0 | -18 | 9
CCCC(=O)Nc1nnc(-c2ccc(Cl)s2)o1 | -5 | 1 | -5 | 27* | 8 | -3
C/C(=N\O)c1cc(Cl)ccc1O | -10 | -5 | 1 | 1 | -32 | 0
Cc1ccc(NC(=O)C(C)SCC(=O)Nc2ccc(F)cc2)cc1S(=O)(=O)N1CCOCC1 (stereo not drawn) | -2 | 11 | 4 | 3 | -61 | 6
O=c1ccc2cc3c([nH]c4ccc(Br)cc43)oc-2c1O | 3 | nt | 45* | -2 | 39 | -7
CN(CC(=O)Nc1ccc(F)c(F)c1F)C(=O)CC1OC(=O)c2ccccc21 (stereo not drawn) | 10 | 6 | -4 | 4 | -25 | 4
O=C(Cn1nnc2ccccc21)OCC(=O)c1ccccc1 | -5 | -34 | -8 | -2 | 36 | -4
Cc1ccc(CNC(=O)C2CCC(=O)N(CCc3ccc(Cl)cc3)C2)cc1 (stereo not drawn) | 49* | 8 | 3 | 4 | 5 | -5
CC(C)(C)c1ccc(C(=O)OCC(=O)N2CCC(c3ccccc3)=N2)cc1 | 15 | 13 | -5 | 5 | 7 | -5
O=C(/C=C/c1ccc(O)c([N+](=O)[O-])c1)c1ccc2ccccc2c1 | 9 | 36 | 21 | -9 | 33 | -6
COc1cc(/C=C/C(=O)NC(=O)c2ccccc2O)ccc1O | 12 | 19 | 0 | 3 | 19 | -11
Cn1c(CNC(=O)c2ccco2)nnc1SCC(=O)Nc1ccc(Cl)cc1 | 3 | 1 | -9 | 3 | -19 | 0
CCN1/C(=C/C(C)=C/c2sc3ccccc3[n+]2CC)Sc2ccccc21 | 30 | 62* | 57* | -4 | 56* | 0
Cn1c(=O)c(C(=O)NCC2CCCO2)c(O)c2ccccc21 (stereo not drawn) | -14 | -1 | 4 | 6 | -13 | -3
O=[N+]([O-])c1cccc(C=NNc2ccc3ccccc3n2)c1O | -8 | 60* | 37* | -12 | nt | nt
SMILES | EBI2 antag | CCR6 antag | CXCR6 block | HTR2A ag | APJ antag | APJ agonist
O=S(=O)(NC1CC(NS(=O)(=O)OCC(Cl)(Cl)Cl)C2CCCCC12)OCC(Cl)(Cl)Cl (stereo not drawn) | -7 | 3 | -21 | 15* | -20 | 4
C=CCN1C(=O)/C(=C/c2ccc(OC(C)=O)c(OCC)c2[N+](=O)[O-])SC1=S | -18 | 54* | 42* | -3 | nt | nt
C=CCOC(=O)Nc1nc(CCNC(=O)OC(C)(C)C)c(C(=O)OC)s1 | -5 | nt | nt | 0 | nt | nt
N#C/C(=C\c1cccc([N+](=O)[O-])c1)C(=O)NCc1cccnc1 | -12 | 3 | -5 | -1 | -35 | 4
O=C(Nc1nc(-c2ccccc2)cs1)C1CCCN(S(=O)(=O)c2ccccc2)C1 (stereo not drawn) | -14 | 66* | -8 | -2 | 6 | 7
Cc1cc(Cl)n2nc(C)c(-c3ccc(Cl)cc3)c2n1 | -1 | 0 | 9 | -2 | -31 | 6
N#Cc1nccnc1S(=O)(=O)c1cccs1 | nt | 23 | nt | nt | 56* | -3
Cc1ccccc1C(=O)NC1CCN(CC(=O)N2CCCCC2C)CC1 (stereo not drawn) | 4 | 5 | 4 | -1 | 12 | -2
C=C(CN(C)C)C(=O)c1ccc(OC2OC(COC(C)=O)C(OC(C)=O)C(OC(C)=O)C2OC(C)=O)cc1 (stereo not drawn) | 72* | 100* | 90* | -2 | nt | nt
c1ccc(/N=C2\N=C(Nc3ccccn3)c3ccccc32)nc1 | -9 | 56* | 31 | 5 | 24 | -4
COC(=O)c1cc2c(C)nn(-c3ccccc3)c2s1 | 9 | -7 | -6 | 0 | -2 | -1
O=C(c1ccc(C(F)(F)F)cc1)N1CCN(S(=O)(=O)c2ccc3c(c2)OCCCO3)CC1 | 51* | 12 | -6 | 8 | -3 | -1
COc1ccc(NC(=O)/C(Cl)=C(/Cl)S(=O)(=O)Cc2ccccc2)cn1 | 61* | 25 | 34 | -5 | nt | nt
CCCc1sc(N/N=C/c2ccccn2)nc1-c1ccc(F)cc1 | 17 | 69* | 37 | -2 | 18 | -6
CC(=O)Nc1ccc(NCC(=O)c2ccccc2)cc1 | -15 | 28 | 51* | -3 | 11 | 0
COc1cc2c3nnc(-c4ccc(F)cc4)c-3cn(Cc3ccc(C)cc3)c2cc1OC | -17 | -2 | -5 | -7 | -9 | 4
C=C1C(=O)O[C@H]2C[C@H]1[C@@H](OC(C)=O)C/C(C)=C/CC/C(C)=C\CC[C@]2(C)O | 52* | 3 | 0 | 6 | nt | nt
COc1ccc2cc(C#N)c(SCC(=O)N3CC(=O)Nc4ccccc43)nc2c1 | 74* | -5 | -2 | -3 | 5 | -2
CC1CC1C(=O)OCC(=O)Nc1cc(S(=O)(=O)N2CCCCC2)ccc1Cl (stereo not drawn) | -5 | 4 | 0 | 1 | 3 | -1
COc1ccccc1N1CCN(C(=O)Nc2cccc(Cl)c2)CC1 | 12 | 5 | -7 | -3 | 22 | -3
